Test results taken from article PMC8591627 (ACS infectious diseases, 2021).
In brackets after ≈: the same amount, converted by molar mass. Several values for one entry are separate records, joined by “and”; a condition that tells them apart may be missing. Identical values can stand only once.

What was measured:
[1] = test system: MSSA ATCC 25923; assay: MIC, drug susceptibility assay; type: cell-based, Staphylococcus aureus; details: 18 h, 37 °C, visual inspection
[2] = test system: MRSA culture; assay: Time-kill curve; type: cell-based, Staphylococcus aureus
[3] = test system: VISA strains; assay: MIC versus VISA clinical isolates; type: cell-based, Staphylococcus aureus; details: six clinical isolates of VISA
[4] = test system: MRSA COL strain; assay: Mouse peritonitis-sepsis model; type: in vivo, Staphylococcus aureus; details: single dose 24 mg/kg intraperitoneal, 1 h post-infection
[5] = test system: S. aureus (ATCC 43300); assay: Membrane depolarization assay; type: cell-based, Staphylococcus aureus; details: 4.5x MIC, 10 min; positive control sodium deoxycholate
Summary of the method: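 ATCC 43300 was grown from a single colony in Mueller-Hinton to OD600 0.5, then loaded with DiBAC4 (final 20 μg/mL) for 5 min. Bacteria plus dye received test compound at 4.5x MIC; controls were no addition (negative) and 0.05% w/v sodium deoxycholate (positive). Fluorescence (ex 490/em 510 nm) was read every 5 s for 10 min, in triplicate.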

[6] = test system: MRSA strain LAC; assay: Selection of spontaneous resistant mutants, frequency; type: cell-based, Staphylococcus aureus; details: 8x MIC, 3 d incubation
[7] = test system: S. aureus LAC pLL39_yceI2; assay: MIC; type: cell-based, Staphylococcus aureus; details: genotype pLL39_yceI2, LAC background
[8] = test system: S. aureus LAC yceI::Tn pLL39_yceI1; assay: MIC; type: cell-based, Staphylococcus aureus; details: genotype yceI::Tn pLL39_yceI1, LAC background
[9] = test system: S. aureus LAC yceI::Tn pLL39_yceI2; assay: MIC; type: cell-based, Staphylococcus aureus; details: genotype yceI::Tn pLL39_yceI2, LAC background
[10] = test system: LAC pEPSA5; assay: MIC; type: cell-based, Staphylococcus aureus
Summary of the method: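 LAC strains carried empty pEPSA5 or pEPSA5_yceI (yceI under a xylose-inducible promoter). They were grown overnight with or without xylose induction; for the azoR overexpression set, pEPSA strains were cultured with 1% xylose. The 1/1000 inoculum went into Mueller-Hinton broth with serial compound dilutions, incubated statically at 37 °C for 18 h. Values represent three independent experiments.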

[11] = test system: LAC; assay: MIC; type: cell-based, Staphylococcus aureus; details: genotype LAC
Summary of the method: (§1)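 Overnight cultures were grown in 5 mL Mueller-Hinton at 37 °C with shaking at 200 rpm. They were diluted 1/1000 into 96-well plates holding serial dilutions of test compound in Mueller-Hinton broth. Plates were sealed against drying and incubated statically at 37 °C for 18 h before reading. All strains are isogenic and in the LAC background.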

[12] = test system: LAC yceI::Tn azoR2; assay: MIC; type: cell-based, Staphylococcus aureus
Summary of the method: as §1

[13] = test system: LAC yceI::Tn azoR3; assay: MIC; type: cell-based, Staphylococcus aureus
[14] = test system: LAC yceI::Tn pCM28; assay: MIC; type: cell-based, Staphylococcus aureus
Summary of the method: as §1

[15] = test system: LAC yceI::Tn azoR1 pCM28_azoR; assay: MIC; type: cell-based, Staphylococcus aureus
Summary of the method: as §1

[16] = test system: LAC yceI::Tn azoR3 pCM28_azoR; assay: MIC; type: cell-based, Staphylococcus aureus
Summary of the method: as §1

[17] = test system: LAC yceI::Tn azoR4 pCM28_azoR; assay: MIC; type: cell-based, Staphylococcus aureus
Summary of the method: as §1

O=C(Nc1cc(Cl)cc2cccnc12)c1ccc([N+](=O)[O-])s1 [JSF-3151]
MSSA ATCC 25923 MIC [1]: 1.6 μg/mL and 4.8 μM
MSSA ATCC 25923 MIC ([1]; listed as Z296972134 (3151)): 1.6 μg/mL and 4.8 μM
time to sterilize a MRSA culture ([2]; 1x MIC): ≤ 4 h
speed of sterilization relative to vancomycin ([2]; both at 1x MIC): more than six times faster than vancomycin
MIC versus VISA compared to MRSA [3]: even greater potency
mice surviving 3 d post-administration [4]: 2 out of 12
survival 3 d post-administration [4]: 16.7%
membrane depolarization (DiBAC4 fluorescence) [5]: failed to compromise the cell membrane
frequency of resistant mutants [6]: 6 x 10^−8
MIC [7]: 50 µg/mL (≈ 150 µM)
MIC [8]: 50 µg/mL (≈ 150 µM)
MIC [9]: 50 µg/mL (≈ 150 µM)
MIC ([10]; LAC pEPSA5, cultured with 1% xylose (Table 6)): 1.5 µg/mL (≈ 4.49 µM)
MIC ([10]; LAC pEPSA5, growth with xylose +): 0.78 µg/mL
MIC ([10]; LAC pEPSA5, growth with xylose −): 0.78 µg/mL (≈ 2.34 µM)
MIC [11]: 1.5 µg/mL (≈ 4.49 µM)
MIC shift versus yceI::Tn parental strain ([12]; azoR2 (Trp60stop)): 32 fold
MIC ([12]; genotype yceI::Tn azoR2): 25 µg/mL (≈ 74.9 µM)
MIC shift versus yceI::Tn parental strain ([13]; azoR3 (Thr121Ile)): 64 fold
MIC ([13]; genotype yceI::Tn azoR3): >50 µg/mL
MIC [14]: 0.78 µg/mL (≈ 2.34 µM)
MIC [15]: 3.1 µg/mL (≈ 9.29 µM)
MIC [16]: 1.5 µg/mL (≈ 4.49 µM)
MIC [17]: 1.5 µg/mL (≈ 4.49 µM)
half-life t1/2 in mouse liver microsomes: 1.46 min
